# ChEMBL document CHEMBL3352499, “One pot three components microwave assisted and conventional synthesis of new 3-(4-chloro-2-hydroxyphenyl)-2-(substituted) thiazolidin-4-one as antimicrobial agents” (Bioorg Med Chem Lett, 2014)
# Tested on: Aspergillus niger
# Assay: Fungicidal activity against Aspergillus niger NCIM-1196 after 48 to 72 hrs by two fold serial macrodilution technique
# Type: functional
# Details: not given
# In short: (§1)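 Serial subcultivation followed 72 h of exposure to compounds dissolved in saline containing 5% DMSO. MBC/MFC was the lowest concentration with no visible growth, taken as 99.5% killing of the original inoculum. Runs were in triplicate, with the mean reading used.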
row,Structure (SMILES),MFC
1,O=C1CSC(c2ccccc2)N1c1ccc(Cl)cc1O (configuration not stated),120 µg/mL
2,O=C1CSC(c2ccc([N+](=O)[O-])cc2)N1c1ccc(Cl)cc1O (configuration not stated),160 µg/mL
3,O=C1CSC(c2ccc(Cl)cc2Cl)N1c1ccc(Cl)cc1O (configuration not stated),145 µg/mL
4,O=C1CSC(c2ccc(Cl)cc2)N1c1ccc(Cl)cc1O (configuration not stated),165 µg/mL

# Tested on: Aspergillus flavus
# Assay: Fungicidal activity against Aspergillus flavus NCIM-539 after 48 to 72 hrs by two fold serial macrodilution technique
# Type: functional
# Details: not given
# In short: as §1
row,Structure (SMILES),MFC
1,O=C1CSC(c2ccccc2)N1c1ccc(Cl)cc1O (configuration not stated),115 µg/mL
2,O=C1CSC(c2ccc([N+](=O)[O-])cc2)N1c1ccc(Cl)cc1O (configuration not stated),135 µg/mL
3,O=C1CSC(c2ccc(Cl)cc2Cl)N1c1ccc(Cl)cc1O (configuration not stated),140 µg/mL
4,O=C1CSC(c2ccc(Cl)cc2)N1c1ccc(Cl)cc1O (configuration not stated),155 µg/mL

# Tested on: Cryptococcus neoformans
# Assay: Fungicidal activity against Cryptococcus neoformans NCIM-3378 after 48 to 72 hrs by two fold serial macrodilution technique
# Type: functional
# Details: not given
# In short: as §1
row,Structure (SMILES),MFC
1,O=C1CSC(c2ccccc2)N1c1ccc(Cl)cc1O (configuration not stated),125 µg/mL
2,O=C1CSC(c2ccc([N+](=O)[O-])cc2)N1c1ccc(Cl)cc1O (configuration not stated),135 µg/mL
3,O=C1CSC(c2ccc(Cl)cc2Cl)N1c1ccc(Cl)cc1O (configuration not stated),150 µg/mL
4,O=C1CSC(c2ccc(Cl)cc2)N1c1ccc(Cl)cc1O (configuration not stated),160 µg/mL

# Tested on: MCF7
# Assay: Cytotoxicity against human MCF7 cells by SRB method
# Type: cell-based
# Details: not given
# In short: (§2)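 SRB colorimetric growth assay. IC50, in µM, was the concentration inhibiting cell growth by 50% relative to untreated control cells. Runs were in triplicate in three independent experiments, with means reported. The positive control was doxorubicin.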
row,Structure (SMILES),IC50
1,O=C1CSC(c2ccccc2)N1c1ccc(Cl)cc1O (configuration not stated),56.8 µM
2,O=C1CSC(c2ccc([N+](=O)[O-])cc2)N1c1ccc(Cl)cc1O (configuration not stated),41 µM
3,O=C1CSC(c2ccc(Cl)cc2Cl)N1c1ccc(Cl)cc1O (configuration not stated),48.4 µM
4,O=C1CSC(c2ccc(Cl)cc2)N1c1ccc(Cl)cc1O (configuration not stated),56.2 µM

# Tested on: Aspergillus niger
# Assay: Antimicrobial activity against Aspergillus niger NCIM-1196 after 20 hrs by two fold serial macrodilution technique
# Type: functional
# Details: NCIM-1196, 20 h
row,MIC,Structure (SMILES)
1,90 µg/mL,O=C1CSC(c2ccccc2)N1c1ccc(Cl)cc1O (configuration not stated)
2,100 µg/mL,O=C1CSC(c2ccc([N+](=O)[O-])cc2)N1c1ccc(Cl)cc1O (configuration not stated)
3,70 µg/mL,O=C1CSC(c2ccc(Cl)cc2Cl)N1c1ccc(Cl)cc1O (configuration not stated)
4,65 µg/mL,O=C1CSC(c2ccc(Cl)cc2)N1c1ccc(Cl)cc1O (configuration not stated)

# Tested on: HeLa
# Assay: Cytotoxicity against human HeLa cells by SRB method
# Type: cell-based
# Details: not given
# In short: as §2
row,Structure (SMILES),IC50
1,O=C1CSC(c2ccccc2)N1c1ccc(Cl)cc1O (configuration not stated),63.7 µM
2,O=C1CSC(c2ccc([N+](=O)[O-])cc2)N1c1ccc(Cl)cc1O (configuration not stated),52.2 µM
3,O=C1CSC(c2ccc(Cl)cc2Cl)N1c1ccc(Cl)cc1O (configuration not stated),49.5 µM
4,O=C1CSC(c2ccc(Cl)cc2)N1c1ccc(Cl)cc1O (configuration not stated),64.4 µM

# Tested on: Aspergillus flavus
# Assay: Antimicrobial activity against Aspergillus flavus NCIM-539 after 20 hrs by two fold serial macrodilution technique
# Type: functional
# Details: NCIM-539, 20 h
row,MIC,Structure (SMILES)
1,80 µg/mL,O=C1CSC(c2ccccc2)N1c1ccc(Cl)cc1O (configuration not stated)
2,75 µg/mL,O=C1CSC(c2ccc([N+](=O)[O-])cc2)N1c1ccc(Cl)cc1O (configuration not stated)
3,85 µg/mL,O=C1CSC(c2ccc(Cl)cc2Cl)N1c1ccc(Cl)cc1O (configuration not stated)
4,90 µg/mL,O=C1CSC(c2ccc(Cl)cc2)N1c1ccc(Cl)cc1O (configuration not stated)

# Tested on: Staphylococcus aureus
# Assay: Antimicrobial activity against Staphylococcus aureus NCIM-2901 after 20 hrs by two fold serial macrodilution technique
# Type: functional
# Details: NCIM-2901, 20 h
# In short: (§3)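 Serial macrodilution in 96-well microtiter plates. Compounds were dissolved in saline (0.8% NaCl) containing 5% DMSO, and strains were incubated with a range of concentrations for 20 h at 37 °C on a rotary shaker (160 rpm). MIC was the lowest concentration without growth. Runs were in triplicate, with the mean taken. The negative control was 5% DMSO.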
row,MIC,Structure (SMILES)
1,25 µg/mL,O=C1CSC(c2ccccc2)N1c1ccc(Cl)cc1O (configuration not stated)
2,85 µg/mL,O=C1CSC(c2ccc([N+](=O)[O-])cc2)N1c1ccc(Cl)cc1O (configuration not stated)
3,90 µg/mL,O=C1CSC(c2ccc(Cl)cc2Cl)N1c1ccc(Cl)cc1O (configuration not stated)
4,20 µg/mL,O=C1CSC(c2ccc(Cl)cc2)N1c1ccc(Cl)cc1O (configuration not stated)

# Tested on: Escherichia coli
# Assay: Antimicrobial activity against Escherichia coli NCIM-2256 after 20 hrs by two fold serial macrodilution technique
# Type: functional
# Details: NCIM-2256, 20 h
# In short: as §3
row,MIC,Structure (SMILES)
1,65 µg/mL,O=C1CSC(c2ccccc2)N1c1ccc(Cl)cc1O (configuration not stated)
2,90 µg/mL,O=C1CSC(c2ccc([N+](=O)[O-])cc2)N1c1ccc(Cl)cc1O (configuration not stated)
3,70 µg/mL,O=C1CSC(c2ccc(Cl)cc2Cl)N1c1ccc(Cl)cc1O (configuration not stated)
4,50 µg/mL,O=C1CSC(c2ccc(Cl)cc2)N1c1ccc(Cl)cc1O (configuration not stated)

# Tested on: Candida albicans
# Assay: Antimicrobial activity against Candida albicans NCIM-3471 after 20 hrs by two fold serial macrodilution technique
# Type: functional
# Details: NCIM-3471, 20 h
row,MIC,Structure (SMILES)
1,60 µg/mL,O=C1CSC(c2ccccc2)N1c1ccc(Cl)cc1O (configuration not stated)
2,95 µg/mL,O=C1CSC(c2ccc([N+](=O)[O-])cc2)N1c1ccc(Cl)cc1O (configuration not stated)
3,90 µg/mL,O=C1CSC(c2ccc(Cl)cc2Cl)N1c1ccc(Cl)cc1O (configuration not stated)
4,70 µg/mL,O=C1CSC(c2ccc(Cl)cc2)N1c1ccc(Cl)cc1O (configuration not stated)

# Tested on: Bacillus subtilis
# Assay: Bactericidal activity against Bacillus subtilis NCIM-2063 after 72 hrs by two fold serial macrodilution technique
# Type: functional
# Details: NCIM-2063, 72 h
# In short: as §1
row,Structure (SMILES),MBC
1,O=C1CSC(c2ccccc2)N1c1ccc(Cl)cc1O (configuration not stated),85 µg/mL
2,O=C1CSC(c2ccc([N+](=O)[O-])cc2)N1c1ccc(Cl)cc1O (configuration not stated),140 µg/mL
3,O=C1CSC(c2ccc(Cl)cc2Cl)N1c1ccc(Cl)cc1O (configuration not stated),160 µg/mL
4,O=C1CSC(c2ccc(Cl)cc2)N1c1ccc(Cl)cc1O (configuration not stated),45 µg/mL

# Tested on: Cryptococcus neoformans
# Assay: Antimicrobial activity against Cryptococcus neoformans NCIM-3378 after 20 hrs by two fold serial macrodilution technique
# Type: functional
# Details: NCIM-3378, 20 h
row,MIC,Structure (SMILES)
1,70 µg/mL,O=C1CSC(c2ccccc2)N1c1ccc(Cl)cc1O (configuration not stated)
2,90 µg/mL,O=C1CSC(c2ccc([N+](=O)[O-])cc2)N1c1ccc(Cl)cc1O (configuration not stated)
3,100 µg/mL,O=C1CSC(c2ccc(Cl)cc2Cl)N1c1ccc(Cl)cc1O (configuration not stated)
4,95 µg/mL,O=C1CSC(c2ccc(Cl)cc2)N1c1ccc(Cl)cc1O (configuration not stated)

# Tested on: Salmonella typhimurium
# Assay: Bactericidal activity against […] after 72 hrs by two fold serial macrodilution technique
# Type: functional, Salmonella enterica subsp. enterica serovar Typhimurium
# Details: Salmonella enterica
# In short: as §1
row,Structure (SMILES),MBC
1,O=C1CSC(c2ccccc2)N1c1ccc(Cl)cc1O (configuration not stated),120 µg/mL
2,O=C1CSC(c2ccc([N+](=O)[O-])cc2)N1c1ccc(Cl)cc1O (configuration not stated),135 µg/mL
3,O=C1CSC(c2ccc(Cl)cc2Cl)N1c1ccc(Cl)cc1O (configuration not stated),155 µg/mL
4,O=C1CSC(c2ccc(Cl)cc2)N1c1ccc(Cl)cc1O (configuration not stated),155 µg/mL

# Tested on: Candida albicans
# Assay: Fungicidal activity against Candida albicans NCIM-3471 after 48 to 72 hrs by two fold serial macrodilution technique
# Type: functional
# Details: not given
# In short: as §1
row,Structure (SMILES),MFC
1,O=C1CSC(c2ccccc2)N1c1ccc(Cl)cc1O (configuration not stated),115 µg/mL
2,O=C1CSC(c2ccc([N+](=O)[O-])cc2)N1c1ccc(Cl)cc1O (configuration not stated),155 µg/mL
3,O=C1CSC(c2ccc(Cl)cc2Cl)N1c1ccc(Cl)cc1O (configuration not stated),160 µg/mL
4,O=C1CSC(c2ccc(Cl)cc2)N1c1ccc(Cl)cc1O (configuration not stated),160 µg/mL

# Tested on: Escherichia coli
# Assay: Bactericidal activity against Escherichia coli NCIM-2256 after 72 hrs by two fold serial macrodilution technique
# Type: functional
# Details: NCIM-2256, 72 h
# In short: as §1
row,Structure (SMILES),MBC
1,O=C1CSC(c2ccccc2)N1c1ccc(Cl)cc1O (configuration not stated),125 µg/mL
2,O=C1CSC(c2ccc([N+](=O)[O-])cc2)N1c1ccc(Cl)cc1O (configuration not stated),155 µg/mL
3,O=C1CSC(c2ccc(Cl)cc2Cl)N1c1ccc(Cl)cc1O (configuration not stated),150 µg/mL
4,O=C1CSC(c2ccc(Cl)cc2)N1c1ccc(Cl)cc1O (configuration not stated),165 µg/mL

# Tested on: Salmonella typhimurium
# Assay: Antimicrobial activity against […] after 20 hrs by two fold serial macrodilution technique
# Type: functional, Salmonella enterica subsp. enterica serovar Typhimurium
# Details: Salmonella enterica
# In short: as §3
row,MIC,Structure (SMILES)
1,55 µg/mL,O=C1CSC(c2ccccc2)N1c1ccc(Cl)cc1O (configuration not stated)
2,80 µg/mL,O=C1CSC(c2ccc([N+](=O)[O-])cc2)N1c1ccc(Cl)cc1O (configuration not stated)
3,75 µg/mL,O=C1CSC(c2ccc(Cl)cc2Cl)N1c1ccc(Cl)cc1O (configuration not stated)
4,65 µg/mL,O=C1CSC(c2ccc(Cl)cc2)N1c1ccc(Cl)cc1O (configuration not stated)

# Tested on: Bacillus subtilis
# Assay: Antimicrobial activity against Bacillus subtilis NCIM-2063 after 20 hrs by two fold serial macrodilution technique
# Type: functional
# Details: NCIM-2063, 20 h
# In short: as §3
row,MIC,Structure (SMILES)
1,60 µg/mL,O=C1CSC(c2ccccc2)N1c1ccc(Cl)cc1O (configuration not stated)
2,100 µg/mL,O=C1CSC(c2ccc([N+](=O)[O-])cc2)N1c1ccc(Cl)cc1O (configuration not stated)
3,80 µg/mL,O=C1CSC(c2ccc(Cl)cc2Cl)N1c1ccc(Cl)cc1O (configuration not stated)
4,25 µg/mL,O=C1CSC(c2ccc(Cl)cc2)N1c1ccc(Cl)cc1O (configuration not stated)

# Tested on: Staphylococcus aureus
# Assay: Bactericidal activity against Staphylococcus aureus NCIM-2901 after 72 hrs by two fold serial macrodilution technique
# Type: functional
# Details: NCIM-2901, 72 h
# In short: as §1
row,Structure (SMILES),MBC
1,O=C1CSC(c2ccccc2)N1c1ccc(Cl)cc1O (configuration not stated),40 µg/mL
2,O=C1CSC(c2ccc([N+](=O)[O-])cc2)N1c1ccc(Cl)cc1O (configuration not stated),140 µg/mL
3,O=C1CSC(c2ccc(Cl)cc2Cl)N1c1ccc(Cl)cc1O (configuration not stated),160 µg/mL
4,O=C1CSC(c2ccc(Cl)cc2)N1c1ccc(Cl)cc1O (configuration not stated),45 µg/mL
